MT1-MMP act inh – blockers of MT1-MMP proenzyme processing, primary screen, HT1080 RFP-PRO-GFP cells, GFP/RFP fluorescence. Matrix metalloproteinase-14 (Homo sapiens), P50281. GFP/RFP ratio fluorescence, overnight; percent of plate control window, DMSO zero. GFP/RFP ratio change, % at 20 µM. hit rate 0.061% among 360,000. AID 651647, 2012;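 active = GFP/RFP ratio change of at least 30% with cell ATP level not reduced by more than half and red fluorescence within 50% of control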
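system = RFP-PRO-GFP reporter HT1080 cells | dosing = 20 µM single dose, 1% DMSO | timing = overnight cell settling, then overnight compound exposure, 37 °C, 5% CO2 | read-out basis = GFP/RFP fluorescence ratio | controls = DMSO and RFP-L50D-GFP cell wells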
DAGLB inhibitor – DAGLB lipase inhibitors, primary screen, biochemical, fluorescence, HTS; Diacylglycerol lipase-beta (Homo sapiens), Q8NCG7; HEK293T DAGLB membrane lysate, EnzChek fluorogenic substrate; inhibition, % at 5.17 µM; hit rate 0.059% among 340,000; AID 504411, 2011; in the data active = inhibition above about 34%
ANO1 block – TMEM16A chloride channel inhibitors, primary screen, cell-based, HTS. Anoctamin-1 (Mus musculus), Q8BHY3. HEK293 TMEM16A/YFP iodide influx fluorescence, ionomycin. normalized B-score (activity score, 25-100; higher = stronger inhibition) at 10 µM. hit rate 1.2% among 310,000. AID 588511, 2011;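 active = ratio plate-corrected score three or more library SD toward inhibition, starting fluorescence score within five deviations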;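 note: score derived from kinetic fluorescence span divided by baseline fluorescence per well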
Target sequence (Q8BHY3 whole entry, looked up): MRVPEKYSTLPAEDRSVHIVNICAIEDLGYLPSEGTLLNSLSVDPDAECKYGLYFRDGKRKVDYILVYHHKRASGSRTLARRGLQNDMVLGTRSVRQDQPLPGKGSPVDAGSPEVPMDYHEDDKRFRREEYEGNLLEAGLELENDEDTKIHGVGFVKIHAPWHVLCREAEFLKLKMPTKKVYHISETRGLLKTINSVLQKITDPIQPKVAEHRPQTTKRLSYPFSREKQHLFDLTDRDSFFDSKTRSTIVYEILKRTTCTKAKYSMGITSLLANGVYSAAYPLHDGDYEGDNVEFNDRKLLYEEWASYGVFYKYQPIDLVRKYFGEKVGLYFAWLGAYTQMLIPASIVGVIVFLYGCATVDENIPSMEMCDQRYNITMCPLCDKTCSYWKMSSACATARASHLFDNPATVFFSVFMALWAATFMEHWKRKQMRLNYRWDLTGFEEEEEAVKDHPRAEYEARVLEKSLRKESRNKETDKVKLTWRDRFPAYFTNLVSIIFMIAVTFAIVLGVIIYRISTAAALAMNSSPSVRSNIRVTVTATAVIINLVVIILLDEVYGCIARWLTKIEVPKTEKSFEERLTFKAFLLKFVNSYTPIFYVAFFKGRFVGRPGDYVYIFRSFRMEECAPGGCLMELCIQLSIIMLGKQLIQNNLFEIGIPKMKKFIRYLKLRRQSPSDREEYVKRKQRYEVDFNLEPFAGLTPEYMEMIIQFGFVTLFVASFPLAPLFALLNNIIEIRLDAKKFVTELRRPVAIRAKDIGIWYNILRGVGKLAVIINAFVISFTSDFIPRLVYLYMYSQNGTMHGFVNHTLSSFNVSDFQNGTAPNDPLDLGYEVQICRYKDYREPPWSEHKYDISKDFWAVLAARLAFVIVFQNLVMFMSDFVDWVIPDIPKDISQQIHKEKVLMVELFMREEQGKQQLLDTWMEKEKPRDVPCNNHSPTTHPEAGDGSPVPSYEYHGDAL
TMEM16A act – TMEM16A chloride channel activators or potentiators, primary screen, cell-based, HTS; hit rate 0.3% among 340,000; HEK293 TMEM16A/YFP-H148Q/I152L, iodide quench fluorescence; active compounds read low; B-score at 10 µM;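 active = fluorescence-ratio B-score plate-corrected deviation score at least 3 library SD below zero, with starting fluorescence score within 5 deviations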;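 note: channel opened by trigger with iodide after compound preincubation; score built on the fluorescence ratio of max minus min over baseline; more negative score means more quench and so TMEM16A activation or potentiation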
Numbers stand for hits; - = inactive; . = no result shown. Only some compounds are listed: those with a hit (about 1.3% of all), similar ones and a draw of the others.

SMILES | MT1-MMP act inh | DAGLB inhibitor | ANO1 block | TMEM16A act
CCCC(=O)N1CCCC(c2cc(C(=O)NCc3ccc(F)cc3)no2)C1 (stereo not given) | - | . | . | .
CCOC(=O)C1=CN(Cc2ccco2)S(=O)(=O)NC1c1ccc(C(F)(F)F)cc1 (stereo not given) | - | - | . | -
O=C(NC1CC1(c1ccccc1)c1ccccc1)c1ccccc1 (stereo not given) | - | - | . | -9.3
CCC1Oc2ccc(C)cc2N(CC(=O)N(Cc2cccnc2)Cc2cccc(F)c2)C1=O (stereo not given) | - | - | 100 | -
CCOC(=O)c1c(C)c(C(=O)NCc2ccco2)c(C)n1C | - | - | - | -
N#C/C(=C\c1ccc(O)c(O)c1)C(=O)Nc1ccccc1 | - | - | - | -5.2
CCOC(=O)N1CCN(c2ccc(C(=O)c3cccc(F)c3)cc2)CC1 | - | - | 25 | -
Cc1nn(CCc2nn[nH]n2)c2nc(-c3ccc(C4CCCCC4)cc3)cc(C(F)(F)F)c12 | - | - | 100 | -
O=S(CC(O)COCc1ccc(Cl)cc1)c1ccccn1 (stereo not given) | - | - | - | -8.1
Cc1cc(-c2ccc(Cl)cc2Cl)c(C#N)c(=O)[nH]1 | - | - | - | -
CCOC(=O)c1cc(-c2cccc(C(F)(F)F)c2)nc2nc(SC)[nH]c(=O)c12 | - | - | - | -
COc1ccc(N=C2SCC(=O)N2CCc2ccc(OC)c(OC)c2)cc1 | - | - | - | -
CCOc1ccccc1C(=O)OCC(=O)Nc1cc(S(=O)(=O)N2CCOCC2)ccc1C | - | - | . | -42
O=C(Nc1ccccc1)c1ccccc1OCC(O)CN1C(=O)c2ccccc2S1(=O)=O (stereo not given) | - | - | 100 | -
CCn1c(CNC(=O)COc2ccc(C(C)C)cc2)nnc1SCC(=O)Nc1ccccc1C(C)C | - | - | 25 | -
O=C(Nc1ncc([N+](=O)[O-])s1)c1ccc2c(c1)OCO2 | - | - | 100 | -
O=C(/C=C/c1ccco1)Nc1cccc(S(=O)(=O)N2CCOCC2)c1 | - | - | - | -
O=c1c2ccccc2sc2ccccc12 | - | - | . | -
COCCNC(=O)C1(C)CCCN(CCS(=O)(=O)c2ccc(C)cc2)C1 (stereo not given) | - | . | . | .
CCCCN1CC(N2CCN(CCN(C)C)CC2)CS1(=O)=O (stereo not given) | - | . | . | .
CC1CCC(C(C)C)C(OC(=O)Cn2c(-c3ccccc3)[n+](C)c3ccccc32)C1 (stereo not given) | - | - | 100 | -
CCCn1nc(NS(=O)(=O)c2cccc3nonc23)c2cc3cccc(C)c3nc21 | - | - | 100 | -
COc1ccc(Br)cc1C(=O)Nc1cccc(-c2nnc(-c3ccco3)o2)c1 | - | - | - | -
O=C(NC1CCCCC1)C1c2ccccc2OCC(=O)N1CCc1c[nH]c2ccccc12 (stereo not given) | - | . | . | .
Cc1cccc(C)c1-n1nnnc1C(c1cc2ccccc2o1)N1CCN(C/C=C/c2ccccc2)CC1 (stereo not given) | - | . | . | .
SMILES | MT1-MMP act inh | DAGLB inhibitor | ANO1 block | TMEM16A act
COc1ccc(-c2nc3ccccc3n2Cc2ccccc2)cc1 | - | - | - | -
C[C@H]1[C@H](C)CC[C@]2(C(=O)O)CC[C@]3(C)C(=CC[C@@H]4[C@@]5(C)C[C@@H](O)[C@H](O)C(C)(C)[C@@H]5CC[C@]43C)[C@H]12 | - | - | - | -9.7
CN(C1=C(N2CCCCC2)C(=O)c2ccccc2C1=O)c1ccccc1 | - | 38 | - | -
COc1ccc(/C=C2/SC(=S)N(CC(=O)O)C2=O)cc1OCc1ccc(Cl)cc1 | - | - | - | -
Cc1ccc(S(=O)(=O)N2CCC(=O)N(C(COCc3cccc(C(F)(F)F)c3)Cc3ccccc3)CC2)cc1 (stereo not given) | - | - | - | -19.3
CCC(CC)C(=O)Oc1c(Sc2ccccc2[N+](=O)[O-])c(C)nn1C(C)(C)C | - | - | - | -10
Cc1ccc(NC(=O)CSc2nc3c(c(=O)[nH]2)CN(Cc2ccc(F)cc2)CC3)cc1C | - | - | - | -11.9
CCOC(=O)CSC1=C(C#N)C(=O)NC(c2ccc(OC)c(OC)c2)S1 (stereo not given) | - | - | 25 | -
CCCOc1ccc2ccccc2c1/C=C1\SC(=O)NC1=O | - | - | 100 | -
O=C(NCC1(N2CCCCC2)CCCCC1)c1cccc(S(=O)(=O)Nc2ccc(F)cc2)c1 | - | - | . | -
O=C(Nc1ccc(N2CCOCC2)cc1)c1ccc2nc(-c3ccco3)c(-c3ccco3)nc2c1 | - | - | - | -
O=S(=O)(c1ccccc1)c1nc(Nc2cccc(O)c2)sc1Cl | - | - | 100 | -
Cc1ccc(S(=O)(=O)N2CCC(=O)N(C(COCc3ccc(Cl)cc3Cl)Cc3ccccc3)CC2)cc1 (stereo not given) | - | - | - | -28.6
COc1ccc(OCCNS(=O)(=O)c2ccc3oc4ccccc4c3c2)cc1 | - | - | - | -
CN(C)S(=O)(=O)c1ccc(NC(=O)Cn2nc(-c3ccc4c(c3)OCCO4)ccc2=O)cc1 | - | - | . | -
Cc1ccc(S(=O)(=O)N2CCC(=O)N(C(COCc3cccc(Cl)c3)Cc3ccccc3)CC2)cc1 (stereo not given) | - | - | - | -11.3
COc1cccc(CN(C)C(=O)c2ccc(OCC(=O)Nc3cccc(C(F)(F)F)c3)c(OC)c2)c1 | - | - | 100 | -
CCCCc1ccc(NC(=S)NCc2cccs2)cc1 | - | - | 100 | -
CC1CC(C)CN(C(=O)/C(=C\c2ccccc2)c2ccccc2)C1 (stereo not given) | - | - | - | -
Cc1nnc2n(C3CCCCC3)c(=O)c3c4c(sc3n12)COC(C)(C)C4 | - | - | - | -15
CCN1C[C@@H]2[C@@H]3C(=O)N(Cc4ccccc4)C(=O)[C@@H]3[C@](CC)(C1=O)N2C(=O)c1ccc(F)cc1 | - | - | . | -
Cc1ccccc1CNC(=O)c1ccc2nc([C@@H]3O[C@H](CO)[C@H](O)[C@H](O)[C@H]3O)[nH]c2c1 | - | . | . | .
CCN(CC)N=Nc1ccc(S(N)(=O)=O)cc1 | - | - | - | -6.1
CCC(=O)NC(=S)Nc1ccc(NC(=O)COc2ccc(Cl)c(C)c2)cc1 | - | - | - | -
CCCc1nnc(SCC(=O)N2CCCCC2C)n1CC1CCCO1 (stereo not given) | - | - | 25 | -
SMILES | MT1-MMP act inh | DAGLB inhibitor | ANO1 block | TMEM16A act
Cc1cccc(CSC(Nc2ccc(F)cc2)=C(C#N)C#N)c1 | - | - | 100 | -
O=C(COC(=O)/C=C/c1cc(Br)ccc1F)NC1CC1 | - | - | . | -
O=C(CCCn1c(SCC(=O)c2ccc(F)cc2)nc2ccccc2c1=O)NCc1ccccc1 | - | - | 25 | -
Cc1noc(C)c1C(=O)OCC(=O)/C=C1/N(C)c2ccccc2C1(C)C | - | - | . | -
Cc1nc(N2CCN(S(=O)(=O)c3cccs3)CC2)c2c(-c3ccccc3)c(C)sc2n1 | - | - | . | .
CCc1ncc(C)nc1CC | - | - | 100 | -
O=S1(=O)CC(N2CCN(CCO)CC2)CN1Cc1cn(Cc2cccc(C(F)(F)F)c2)nn1 (stereo not given) | - | . | . | .
CCc1cc2c3c(c1)/C(=C1/SC(N)=NC1=O)C(=O)N3C(C)(C)C=C2C | - | - | 100 | -
CCOc1ccc(C2OC34CCCCC3C(C#N)(C#N)C2(C#N)C(=N)O4)cc1OC (stereo not given) | - | - | - | -5.05

From PubChem BioAssay
